Laboratory results published in ChEMBL document CHEMBL1144103, “Biologically active secondary metabolites from fungi. 12.(1) oidiolactones A-F, labdane diterpene derivatives isolated from oidiodendron truncata” (1999).

How the values were obtained:
Type in all cases: functional
[1] = tested on: Aspergillus pseudoglaucus; assay: Antifungal activity against Eurotium repens at 10 mg/mL by agar diffusion test; conditions: read-out: IZ
Method in brief: (§1)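 Agar diffusion test. Activity is scored on a 1-4 scale by the radius of the inhibition zone: 1-10 mm = 1, 10-20 mm = 2, 20-30 mm = 3, 30-40 mm = 4.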

[Chlorella] fusca = Herbicidal activity against Chlorella fusca at 10 mg/mL by agar diffusion test; conditions: Scenedesmus fuscus; read-out: IZ; method in brief: as §1
Mycotypha microspora = assay: Antifungal activity against Mycotypha microspora at 10 mg/mL by agar diffusion test; conditions: read-out: IZ; method in brief: as §1
Priestia megaterium = assay: Antibacterial activity against Bacillus megaterium at 10 mg/mL by agar diffusion test; conditions: read-out: IZ; method in brief: as §1
Microbotryum violaceum = assay: Antifungal activity against Ustilago violacea at 10 mg/mL by agar diffusion test; conditions: read-out: IZ; method in brief: as §1
Escherichia coli = assay: Antibacterial activity against Escherichia coli at 10 mg/mL by agar diffusion test; conditions: read-out: IZ; method in brief: as §1
Lemna minor = assay: Herbicidal activity against Lemna minor assessed as growth inhibition at 10 mg/mL after 1 and 6 days relative to control
Method in brief: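 Lemna minor growth inhibition. 10 mg of sample is dissolved in 0.05 mL MeOH plus 0.05 mL acetone and added to 10 mL test medium (growth medium without sucrose) in 5 cm Petri dishes, each holding 15 plants. Plants are scored after 1 and 6 days.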

Lepidium sativum = assay: Herbicidal activity against Lepidium sativum assessed as growth inhibition at 10 mg/mL relative to control

Compound	zone of inhibition at 10000 µg/mL [1] [mm]	zone of inhibition at 10000 µg/mL ([Chlorella] fusca) [mm]	zone of inhibition at 10000 µg/mL (Mycotypha microspora) [mm]	zone of inhibition at 10000 µg/mL (Priestia megaterium) [mm]	zone of inhibition at 10000 µg/mL (Microbotryum violaceum) [mm]	zone of inhibition at 10000 µg/mL (Escherichia coli) [mm]	inhibition at 10000 µg/mL (Lemna minor) [%]	inhibition at 10000 µg/mL (Lepidium sativum) [%]
C[C@]12CCC[C@](C)(C(=O)O)[C@@H]1C=C[C@]1(O)COC(=O)C[C@H]21 [OIDIOLACTONE E]	1	1	0	0	1	0	–	–
C[C@@]12CCC[C@]3(C)C4=CC(=O)O[C@@H](O)[C@]45O[C@@H]5[C@@H](OC1=O)[C@@H]23 [OIDIOLACTONE D]	1	1	1	0	1	0	–	–
CO[C@H]1OC(=O)C=C2C1=C[C@H]1OC(=O)[C@@]3(C)CCC[C@@]2(C)[C@@H]13	–	20	–	1	30	–	–	–
CO[C@H]1OC(=O)C=C2[C@@]13O[C@@H]3[C@H]1OC(=O)[C@@]3(C)CCC[C@@]2(C)[C@@H]13	1	10	1	1	10	0	> 90	100
